Data on 29 compounds can be found in ChEMBL document CHEMBL2311381, “Synthesis and biological activity of aminophthalazines and aminopyridazines as novel inhibitors of PGE2 production in cells” (Bioorg Med Chem Lett, 2013).

As usually defined, the inhibition is the percentage by which the read-out fell short of the control. As a reminder, the EC50 is the midpoint of the concentration-response curve. High values mean weaker potency, low ones greater potency.

SMILES strings stand for the structures. Calls of active or inactive are those of the source. The calls are words filed in the database; no cut-off is given here.

Data set [1] can be described thus: (§1) Inhibition of IL-1beta-induced PGE2 production in human HCA-7 cells at 1 uM after 72 hrs by EIA. Type of data set: functional. To be noted: HCA-7, 72 h. Put shortly: (§2)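 HCA-7 colon cancer cells were grown overnight in DMEM/10% FBS, then serum-starved for 18 h. They were stimulated with 10 ng/ml IL-1β together with compound (DMSO solution) in serum-free medium for 72 h. PGE2 in the supernatant was measured by EIA. Single-concentration screening was at 1 µM, giving % reduction ± SD (n = 3). EC50 values came from increasing concentrations. Celecoxib served as the positive control.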

The nature of data set [2]: Inhibition of IL-1beta-induced PGE2 production in human HCA-7 cells after 72 hrs by EIA. It counts as functional, cell-based. Conditions: HCA-7, 72 h. The method, boiled down: as §2
The target of data set [3] is T1, Prostaglandin G/H synthase 2 (Homo sapiens, UniProt P35354).
T1 sequence (P35354 whole entry): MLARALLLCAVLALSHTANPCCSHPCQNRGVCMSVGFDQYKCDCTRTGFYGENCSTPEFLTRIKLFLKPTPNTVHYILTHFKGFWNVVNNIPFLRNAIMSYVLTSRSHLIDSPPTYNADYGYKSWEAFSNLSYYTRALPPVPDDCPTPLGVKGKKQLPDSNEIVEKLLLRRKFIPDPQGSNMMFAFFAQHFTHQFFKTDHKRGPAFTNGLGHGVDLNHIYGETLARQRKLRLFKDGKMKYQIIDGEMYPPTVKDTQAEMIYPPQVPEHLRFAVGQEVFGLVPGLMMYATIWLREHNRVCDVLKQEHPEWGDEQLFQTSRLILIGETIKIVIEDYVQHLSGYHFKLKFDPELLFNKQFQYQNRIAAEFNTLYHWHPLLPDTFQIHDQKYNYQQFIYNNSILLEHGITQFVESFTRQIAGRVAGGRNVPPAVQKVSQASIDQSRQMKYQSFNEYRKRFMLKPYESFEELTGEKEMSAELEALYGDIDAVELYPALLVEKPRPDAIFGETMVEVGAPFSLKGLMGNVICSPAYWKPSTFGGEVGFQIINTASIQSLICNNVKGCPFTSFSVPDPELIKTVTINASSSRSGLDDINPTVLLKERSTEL
In words: (§3) Inhibition of COX-2 (unknown origin) at 5 uM. To be noted: 5 µM. Put shortly: (§4)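 Cell-free COX-2 activity measured with a fluorescent COX inhibitor screening kit, run per the kit instructions. Compounds were tested at 5 µM. Results are given as % inhibition ± SD (n = 3). Celecoxib served as the positive control. Dose-response curves were not run.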

In data set [4] the target is T2, COX-2 (Prostaglandin G/H synthase 2) (Homo sapiens, UniProt P35354).
T2 sequence (P35354 whole entry): T1 sequence (P35354 whole entry)
The data set is described as §3. Put shortly: as §4

For a further data set, the system named is HCA-7. The description is as §1. It counts as functional. Put shortly:
as §2

Data set [5] deals with HCA-7 cells (Homo sapiens). In words: Inhibition of PGE2 production in human HCA-7 cells.

`COc1ccccc1-c1nnc(Nc2ccc(C)cc2)c2ccccc12` returned an inhibition at 1 µM in data set [1] of 77.2%. Besides, the EC50 in data set [2] was 590 nM. In data set [3], the “inhibition (INH)” value is listed as “Not Active”.

For `CCOc1ccc(-c2nnc(Nc3ccc(C)cc3)c3ccccc23)cc1`, 1 µM produced 75.3% inhibition in data set [1]. In data set [2], this compound showed an EC50 of 570 nM. Further, in data set [3], the “inhibition (INH)” value is on record as “Not Active”.

`Clc1cccc(Nc2nnc(-c3ccccc3)c3ccccc23)c1` displayed an inhibition at 1 µM in data set [1] of 79.4%. Also, the EC50 in data set [2] is 500 nM. This compound registered an inhibition at 5 µM in data set [4] of 10.1%.

Turning to `Oc1ccc(Nc2nnc(-c3ccccc3)c3ccccc23)cc1`, the inhibition at 1 µM in data set [1] amounted to 26.7%.

`COc1cccc(-c2nnc(Nc3ccc(C)cc3)c3ccccc23)c1` had an inhibition at 1 µM in data set [1] of 62%.

With `COc1ccc(-c2nnc(Nc3ccc(Oc4ccccc4)cc3)c3ccccc23)cc1`, testing at 1 µM in data set [1] gave an inhibition of 92.6%. This compound also returned an EC50 in data set [2] of 90 nM. Also, the “inhibition (INH)” value in data set [3] is reported as “Not Active”.

For the compound `COc1ccc(-c2nnc(Nc3ccc(OCC(N)=O)cc3)c3ccccc23)cc1`, the inhibition entry in the data set with HCA-7 is “inactive”.

Turning to `COc1ccc(-c2nnc(Nc3ccccc3)c3ccccc23)cc1`, the inhibition at 1 µM in data set [1] was 97.3%. In addition, the EC50 in data set [2] stood at 20 nM. The compound also showed an inhibition at 5 µM in data set [4] of 3%.

The compound `Cc1ccc(Nc2nnc(-c3ccc(OC(C)C)cc3)c3ccccc23)cc1` came in with an inhibition at 1 µM in data set [1] of 76.7%. The EC50 in data set [2] came to 700 nM. For the same compound, in data set [3], the “inhibition (INH)” value was “Not Active”.

For `COc1ccc(-c2nnc(Nc3cccc(C)c3)c3ccccc23)cc1`, 1 µM produced 87.5% inhibition in data set [1]. In data set [2], the EC50 worked out at 640 nM. Further, the “inhibition (INH)” value in data set [3] is reported as “Not Active”.

In data set [1], `COc1ccc(-c2ccc(Nc3ccc(C)cc3)nn2)cc1` displayed an inhibition at 1 µM of 49%.

`Cc1ccc(Nc2nnc(-c3ccc4c(c3)OCO4)c3ccccc23)cc1` displayed an inhibition at 1 µM in data set [1] of 59%.

As to `COc1ccc(N(C)c2nnc(-c3ccccc3)c3ccccc23)cc1`, at 1 µM the inhibition in data set [1] was 92.4%. In data set [2], this compound showed an EC50 of 220 nM. Moreover, at 5 µM the inhibition in data set [4] was 21.4%.

In data set [1], `Cc1ccc(Nc2ccc(-c3ccccc3)nn2)cc1` registered an inhibition at 1 µM of 62.5%.

As to `Clc1ccc(-c2csc(Nc3ccc(Oc4ccccc4)cc3)n2)cc1`, the EC50 in data set [5] and in data set [2] was 330 nM in each case.

As for `Cc1ccc(Nc2nnc(-c3ccccc3Cl)c3ccccc23)cc1`, the inhibition at 1 µM in data set [1] was determined as 97.2%. Besides, the 50% effective concentration (EC50) in data set [2] was 380 nM. Also, the “inhibition (INH)” value in data set [3] is on record as “Not Active”.

In turn, `COc1ccc(-c2nnc(N(C)c3ccc(C)cc3)c3ccccc23)cc1` gave an inhibition at 1 µM in data set [1] of 87%. For the same compound, in data set [2], it took 50 nM to reach a half-maximal effect (EC50). Further, in data set [3], the “inhibition (INH)” value is listed as “Not Active”.

In turn, `c1ccc(Oc2ccc(Nc3nnc(-c4ccccc4)c4ccccc34)cc2)cc1` returned an inhibition at 1 µM in data set [1] of 71.2%. For the same compound, in data set [3], the “inhibition (INH)” value is listed as “Not Active”.

Turning to `Cc1ccc(Nc2nnc(-c3cccc(Cl)c3)c3ccccc23)cc1`, in data set [1], the inhibition at 1 µM was 75.2%. The compound also had an EC50 in data set [2] of 860 nM. Besides, the “inhibition (INH)” value in data set [3] was “Not Active”.

`Cc1ccc(Nc2nnc(-c3cccc(-c4ccccc4)c3)c3ccccc23)cc1`: the inhibition at 1 µM in data set [1] was determined as 84.2%. The compound also registered an EC50 in data set [2] of 540 nM. In addition, the “inhibition (INH)” value in data set [3] was “Not Active”.

Turning to `COc1ccc(Nc2nnc(-c3ccc(C(=O)NCCO)cc3)c3ccccc23)cc1`, the inhibition at 1 µM in data set [1] was determined as 39.2%.

Turning to `Cc1ccc(Nc2nnc(-c3ccc(N(C)C)cc3)c3ccccc23)cc1`, testing at 1 µM in data set [1] gave an inhibition of 94.4%. Moreover, a half-maximal effect in data set [2] (EC50) was put at 420 nM. Further, the inhibition at 5 µM in data set [4] was determined as 14.2%.

Regarding `COc1ccc(-c2nnc(Nc3ccc(C)cc3)c3ccccc23)cc1`, the inhibition at 1 µM in data set [1] was 98.3%. For the same compound, the EC50 in data set [2] was found to be 32 nM. Besides, in data set [3], the “inhibition (INH)” value is recorded as “Not Active”.

`Cc1ccc(Nc2nnc(-c3cncnc3)c3ccccc23)cc1`: 1 µM produced 15.1% inhibition in data set [1].

As to `Cc1cccc(Nc2nnc(-c3ccccc3)c3ccccc23)c1`, in data set [1], the inhibition at 1 µM worked out at 74.1%. In addition, the EC50 in data set [2] was determined as 760 nM. Besides, in data set [3], the “inhibition (INH)” value is “Not Active”.

Take `NS(=O)(=O)c1ccc(Nc2nnc(-c3ccccc3)c3ccccc23)cc1`: the inhibition result with HCA-7 is “inactive”.

With `CCc1ccc(Nc2nnc(-c3ccc(OC)cc3)c3ccccc23)cc1`, in data set [1], 1 µM produced 85% inhibition. This compound yielded an EC50 in data set [2] of 930 nM. For the same compound, the “inhibition (INH)” value in data set [3] is given as “Not Active”.

In turn, `CCOC(=O)c1ccc(Nc2nnc(-c3ccccc3)c3ccccc23)cc1` registered an inhibition at 1 µM in data set [1] of 18.4%.

In data set [1], `Cc1ccc(Nc2nnc(-c3ccccc3)c3ccccc23)cc1` showed an inhibition at 1 µM of 98.9%. The EC50 in data set [2] came to 31 nM. The compound also returned an inhibition at 5 µM in data set [4] of 23%.
